Data: ChEMBL document CHEMBL4373711, “Development of 3,5-Dinitrophenyl-Containing 1,2,4-Triazoles and Their Trifluoromethyl Analogues as Highly Efficient Antitubercular Agents Inhibiting Decaprenylphosphoryl-β-d-ribofuranose 2'-Oxidase” (J Med Chem, 2019)
In brackets after ≈: the same amount, converted by molar mass. Activity calls are given as the source filed them. The rule behind the calls is not given here.

Experiments:
[1] = system: Mycobacterium tuberculosis; test: Antimycobacterial activity against Mycobacterium tuberculosis H37Rv CNCTC My 331/88 after 14 days; type: functional; details: H37Rv CNCTC My 331/88, 336 h
How it was run: (§1)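 M. tuberculosis strains (H37Rv and clinical MDR/XDR isolates) tested by microdilution in Šula's semisynthetic medium. Compounds were dissolved in DMSO and tested at 32 to 0.03 µM in twofold steps. Inoculum was a 1.0 McFarland suspension diluted 10-3. Plates were incubated at 37 °C and read at 14 and 21 days.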

Pichia kudriavzevii = test: Antifungal activity against Candida krusei ATCC 6258 CCM8271 at highest concentration measured after 24 to 48 hrs by alamar blue dye based broth microdilution assay; type: functional, organism-based
Lichtheimia corymbifera = test: Antifungal activity against Lichtheimia corymbifera CCM 8077 at highest concentration measured after 24 to 48 hrs by alamar blue dye based broth microdilution assay; type: functional, organism-based
Candida tropicalis = test: Antifungal activity against Candida tropicalis ATCC 750 CCM 8264 at highest concentration measured after 24 to 48 hrs by alamar blue dye based broth microdilution assay; type: functional, organism-based
Enterococcus faecalis = test: Antibacterial activity against Enterococcus faecalis ATCC 29212 CCM 4224 at highest concentration measured after 24 to 48 hrs by alamar blue dye based broth microdilution assay; type: functional, organism-based
[2] = system: Mycobacterium tuberculosis; test: Antimycobacterial activity against Mycobacterium tuberculosis H37Rv CNCTC My 331/88 after 21 days; type: functional; details: H37Rv CNCTC My 331/88, 504 h; how it was run: as §1
Mycobacterium avium [3] = test: Antimycobacterial activity against Mycobacterium avium CNCTC My 330/88 after 14 days; type: functional; details: CNCTC My 330/88, 336 h
How it was run: (§2)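 M. avium was tested by microdilution in Šula's semisynthetic medium, with compounds dissolved in DMSO and serially diluted from 1000 down to 1. Inoculum was a 1.0 McFarland suspension diluted 10-5. Plates were incubated at 37 °C and read at 14 and 21 days. […] Isoniazid and rifampicin served as standards.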

Escherichia coli = test: Antibacterial activity against Escherichia coli ATCC 25922 CCM 3954 at highest concentration measured after 24 to 48 hrs by alamar blue dye based broth microdilution assay; type: functional, organism-based
Candida parapsilosis = test: Antifungal activity against Candida parapsilosis ATCC 22019 CCM 8260 at highest concentration measured after 24 to 48 hrs by alamar blue dye based broth microdilution assay; type: functional, organism-based
Klebsiella pneumoniae = test: Antibacterial activity against Klebsiella pneumoniae at highest concentration measured after 24 to 48 hrs by alamar blue dye based broth microdilution assay; type: functional, organism-based
Staphylococcus aureus [4] = test: Antibacterial activity against methicillin-resistant Staphylococcus aureus subsp. aureus ATCC 43300 CCM 4750 at highest concentration measured after 24 to 48 hrs by alamar blue dye based broth microdilution assay; type: functional, organism-based
Pseudomonas aeruginosa = test: Antibacterial activity against Pseudomonas aeruginosa ATCC 27853 CCM 3955 at highest concentration measured after 24 to 48 hrs by alamar blue dye based broth microdilution assay; type: functional, organism-based
Staphylococcus aureus [5] = test: Antibacterial activity against Staphylococcus aureus subsp. aureus ATCC 29213 CCM 4223 at highest concentration measured after 24 to 48 hrs by alamar blue dye based broth microdilution assay; type: functional, organism-based
Candida albicans = test: Antifungal activity against Candida albicans ATCC 24433 CCM 8320 at highest concentration measured after 24 to 48 hrs by alamar blue dye based broth microdilution assay; type: functional, organism-based
Aspergillus fumigatus = test: Antifungal activity against Aspergillus fumigatus ATCC 204305 at highest concentration measured after 24 to 48 hrs by alamar blue dye based broth microdilution assay; type: functional, organism-based
Mycobacterium kansasii [6] = test: Antimycobacterial activity against Mycobacterium kansasii 6509/96 after 14 days; type: functional; details: 6509/96, 336 h
How it was run: (§3)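 Microdilution in Šula's semisynthetic medium; compounds in DMSO at 32–0.03 µM. Inoculum from 1.0 McFarland suspension diluted 10-4. […] Isoniazid and rifampicin as reference drugs.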

Aspergillus flavus = test: Antifungal activity against Aspergillus flavus CCM 8363 at highest concentration measured after 24 to 48 hrs by alamar blue dye based broth microdilution assay; type: functional, organism-based
[7] = system: Trichophyton interdigitale; test: Antifungal activity against Trichophyton interdigitale ATCC 9533 CCM 8377 at highest concentration measured after 72 to 120 hrs by alamar blue dye based broth microdilution assay; type: functional
Mycobacterium kansasii [8] = test: Antimycobacterial activity against Mycobacterium kansasii CNCTC My 235/80 after 14 days; type: functional; details: CNCTC My 235/80, 336 h; how it was run: as §3
[9] = system: Staphylococcus epidermidis; test: Antibacterial activity against Staphylococcus epidermidis at highest concentration measured after 24 to 48 hrs by alamar blue dye based broth microdilution assay; type: functional, organism-based
Mycobacterium kansasii [10] = test: Antimycobacterial activity against Mycobacterium kansasii 6509/96 after 7 days; type: functional; details: 6509/96, 168 h; how it was run: as §3
Mycobacterium kansasii [11] = test: Antimycobacterial activity against Mycobacterium kansasii CNCTC My 235/80 after 7 days; type: functional; details: CNCTC My 235/80, 168 h; how it was run: as §3
Mycobacterium kansasii [12] = test: Antimycobacterial activity against Mycobacterium kansasii 6509/96 after 21 days; type: functional; details: 6509/96, 504 h; how it was run: as §3
Mycobacterium kansasii [13] = test: Antimycobacterial activity against Mycobacterium kansasii CNCTC My 235/80 after 21 days; type: functional; details: CNCTC My 235/80, 504 h; how it was run: as §3
Mycobacterium avium [14] = test: Antimycobacterial activity against Mycobacterium avium CNCTC My 330/88 after 21 days; type: functional; details: CNCTC My 330/88, 504 h; how it was run: as §2
Serratia marcescens = test: Antibacterial activity against Serratia marcescens at highest concentration measured after 24 to 48 hrs by alamar blue dye based broth microdilution assay; type: functional, organism-based

SMILES | MIC99 [1] | Activity (Pichia kudriavzevii) | Activity (Lichtheimia corymbifera) | Activity (Candida tropicalis) | Activity (Enterococcus faecalis) | MIC99 [2] | MIC99 (Mycobacterium avium [3]) | Activity (Escherichia coli) | Activity (Candida parapsilosis) | Activity (Klebsiella pneumoniae) | Activity (Staphylococcus aureus [4]) | Activity (Pseudomonas aeruginosa) | Activity (Staphylococcus aureus [5]) | Activity (Candida albicans) | Activity (Aspergillus fumigatus) | MIC99 (Mycobacterium kansasii [6]) | Activity (Aspergillus flavus) | Activity [7] | MIC99 (Mycobacterium kansasii [8]) | Activity [9] | other results
O=[N+]([O-])c1cc(Cn2c(SCc3ccccc3)nnc2-c2ccccc2)cc([N+](=O)[O-])c1 | 8 µM (≈ 3.58 µg/mL) | inactive | inactive | inactive | inactive | 16 µM (≈ 7.16 µg/mL) | > 1000 µM | inactive | inactive | inactive | inactive | inactive | inactive | inactive | inactive | 16 µM (≈ 7.16 µg/mL) | inactive | inactive | 8 µM (≈ 3.58 µg/mL) | inactive | MIC99 (Mycobacterium kansasii [10]): 8 µM (≈ 3.58 µg/mL); MIC99 (Mycobacterium kansasii [11]): 4 µM (≈ 1.79 µg/mL); MIC99 (Mycobacterium kansasii [12]): 16 µM (≈ 7.16 µg/mL); MIC99 (Mycobacterium kansasii [13]): 16 µM (≈ 7.16 µg/mL); MIC99 (Mycobacterium avium [14]): > 1000 µM; Activity (Serratia marcescens): inactive
O=[N+]([O-])c1cc(CSc2nnc(C3CCCCC3)n2Cc2ccccc2)cc([N+](=O)[O-])c1 | 2 µM (≈ 0.907 µg/mL) | inactive | inactive | inactive | inactive | 4 µM (≈ 1.81 µg/mL) | 250 µM (≈ 113 µg/mL) | inactive | inactive | inactive | inactive | inactive | inactive | inactive | inactive | 4 µM (≈ 1.81 µg/mL) | inactive | inactive | 4 µM (≈ 1.81 µg/mL) | inactive | MIC99 (Mycobacterium kansasii [10]): 4 µM (≈ 1.81 µg/mL); MIC99 (Mycobacterium kansasii [11]): 4 µM (≈ 1.81 µg/mL); MIC99 (Mycobacterium kansasii [12]): 4 µM (≈ 1.81 µg/mL); MIC99 (Mycobacterium kansasii [13]): 4 µM (≈ 1.81 µg/mL); MIC99 (Mycobacterium avium [14]): 250 µM (≈ 113 µg/mL); Activity (Serratia marcescens): inactive
O=[N+]([O-])c1cc(CSc2nnc(-c3ccccc3)n2Cc2ccc(Cl)cc2Cl)cc([N+](=O)[O-])c1 | > 32 µM | inactive | inactive | inactive | inactive | > 32 µM | 250 µM (≈ 129 µg/mL) | inactive | inactive | inactive | inactive | inactive | inactive | inactive | inactive | > 32 µM | inactive | inactive | > 32 µM | inactive | MIC99 (Mycobacterium kansasii [10]): > 32 µM; MIC99 (Mycobacterium kansasii [11]): > 32 µM; MIC99 (Mycobacterium kansasii [12]): > 32 µM; MIC99 (Mycobacterium kansasii [13]): > 32 µM; MIC99 (Mycobacterium avium [14]): 250 µM (≈ 129 µg/mL); Activity (Serratia marcescens): inactive
O=[N+]([O-])c1cc(CSc2nnc(-c3ccc(O)cc3)n2Cc2ccccc2)cc([N+](=O)[O-])c1 | 16 µM (≈ 7.42 µg/mL) | inactive | inactive | inactive | inactive | 16 µM (≈ 7.42 µg/mL) | 250 µM (≈ 116 µg/mL) | inactive | inactive | inactive | inactive | inactive | inactive | inactive | inactive | 16 µM (≈ 7.42 µg/mL) | inactive | inactive | 16 µM (≈ 7.42 µg/mL) | inactive | MIC99 (Mycobacterium kansasii [10]): 8 µM (≈ 3.71 µg/mL); MIC99 (Mycobacterium kansasii [11]): 8 µM (≈ 3.71 µg/mL); MIC99 (Mycobacterium kansasii [12]): 16 µM (≈ 7.42 µg/mL); MIC99 (Mycobacterium kansasii [13]): 16 µM (≈ 7.42 µg/mL); MIC99 (Mycobacterium avium [14]): 250 µM (≈ 116 µg/mL); Activity (Serratia marcescens): inactive
CCCCCCCCCCCc1nnc(SCc2cc([N+](=O)[O-])cc([N+](=O)[O-])c2)n1Cc1ccccc1 | 4 µM (≈ 2.1 µg/mL) | inactive | inactive | inactive | inactive | 4 µM (≈ 2.1 µg/mL) | 250 µM (≈ 131 µg/mL) | inactive | inactive | inactive | inactive | inactive | inactive | inactive | inactive | 4 µM (≈ 2.1 µg/mL) | inactive | inactive | 4 µM (≈ 2.1 µg/mL) | inactive | MIC99 (Mycobacterium kansasii [10]): 2 µM (≈ 1.05 µg/mL); MIC99 (Mycobacterium kansasii [11]): 2 µM (≈ 1.05 µg/mL); MIC99 (Mycobacterium kansasii [12]): 8 µM (≈ 4.21 µg/mL); MIC99 (Mycobacterium kansasii [13]): 4 µM (≈ 2.1 µg/mL); MIC99 (Mycobacterium avium [14]): 250 µM (≈ 131 µg/mL); Activity (Serratia marcescens): inactive
COc1ccc(-c2nnc(SCc3cc([N+](=O)[O-])cc([N+](=O)[O-])c3)n2Cc2ccccc2)cc1 | 4 µM (≈ 1.91 µg/mL) | inactive | inactive | inactive | inactive | 4 µM (≈ 1.91 µg/mL) | 250 µM (≈ 119 µg/mL) | inactive | inactive | inactive | inactive | inactive | inactive | inactive | inactive | 8 µM (≈ 3.82 µg/mL) | inactive | inactive | 8 µM (≈ 3.82 µg/mL) | inactive | MIC99 (Mycobacterium kansasii [10]): 8 µM (≈ 3.82 µg/mL); MIC99 (Mycobacterium kansasii [11]): 4 µM (≈ 1.91 µg/mL); MIC99 (Mycobacterium kansasii [12]): 8 µM (≈ 3.82 µg/mL); MIC99 (Mycobacterium kansasii [13]): 8 µM (≈ 3.82 µg/mL); MIC99 (Mycobacterium avium [14]): 250 µM (≈ 119 µg/mL); Activity (Serratia marcescens): inactive
O=[N+]([O-])c1cc(-c2nnc(SCc3ccccc3)n2Cc2ccc(Cl)cc2Cl)cc([N+](=O)[O-])c1 | 2 µM (≈ 1.03 µg/mL) | inactive | inactive | inactive | inactive | 2 µM (≈ 1.03 µg/mL) | 16 µM (≈ 8.26 µg/mL) | inactive | inactive | inactive | inactive | inactive | inactive | inactive | inactive | 4 µM (≈ 2.07 µg/mL) | inactive | inactive | 4 µM (≈ 2.07 µg/mL) | inactive | MIC99 (Mycobacterium kansasii [10]): 4 µM (≈ 2.07 µg/mL); MIC99 (Mycobacterium kansasii [11]): 2 µM (≈ 1.03 µg/mL); MIC99 (Mycobacterium kansasii [12]): 4 µM (≈ 2.07 µg/mL); MIC99 (Mycobacterium kansasii [13]): 4 µM (≈ 2.07 µg/mL); MIC99 (Mycobacterium avium [14]): 16 µM (≈ 8.26 µg/mL); Activity (Serratia marcescens): inactive
O=[N+]([O-])c1cc(CSc2nnc(-c3ccccc3)n2Cc2ccccc2)cc(C(F)(F)F)c1 | 16 µM (≈ 7.53 µg/mL) | inactive | inactive | inactive | inactive | 32 µM (≈ 15.1 µg/mL) | 250 µM (≈ 118 µg/mL) | inactive | inactive | inactive | inactive | inactive | inactive | inactive | inactive | > 32 µM | inactive | inactive | > 32 µM | inactive | MIC99 (Mycobacterium kansasii [10]): > 32 µM; MIC99 (Mycobacterium kansasii [11]): > 32 µM; MIC99 (Mycobacterium kansasii [12]): > 32 µM; MIC99 (Mycobacterium kansasii [13]): > 32 µM; MIC99 (Mycobacterium avium [14]): 250 µM (≈ 118 µg/mL); Activity (Serratia marcescens): inactive
